Active and inactive are the calls of the source. No cut-off for these calls is given here.
Legend:
Adenosine receptor A1 [1] = molecular target: T1, Adenosine receptor A1 (Homo sapiens, UniProt P30542); test: Displacement of [3H] DPCPX from human A1 adenosine receptor expressed in Flp-In-CHO cell membrane incubated for 4 hrs by microbeta scintillation counting method; type: cell membranes
T1 sequence (P30542 whole entry): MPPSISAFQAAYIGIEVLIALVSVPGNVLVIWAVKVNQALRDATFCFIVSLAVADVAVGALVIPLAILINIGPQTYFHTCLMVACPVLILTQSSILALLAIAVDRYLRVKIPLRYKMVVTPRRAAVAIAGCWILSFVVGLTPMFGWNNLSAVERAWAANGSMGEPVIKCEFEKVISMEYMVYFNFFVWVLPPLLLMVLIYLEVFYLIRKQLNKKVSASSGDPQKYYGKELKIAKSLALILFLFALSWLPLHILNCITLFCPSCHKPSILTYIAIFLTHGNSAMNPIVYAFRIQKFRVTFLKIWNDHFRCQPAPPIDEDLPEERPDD

Adenosine receptor A1 [2] = molecular target: T1, Adenosine receptor A1; test: Displacement of [3H] DPCPX from human adenosine A1 receptor expressed in Flp-In-CHO cell membrane incubated for 3 hrs followed by compound washout and further incubated for 4 hrs with radioligand by microbeta scintillation counting method; type: cell membranes
[3] = molecular target: T2, Adenosine receptor A3 (Homo sapiens) (UniProt P0DMS8); test: Inhibition of CA200645 binding to NanoLuc-fused human Adenosine A3 receptor expressed in HEK293-A cells using furimazine as substrate preincubated for 3 hrs followed by ligand washout and further incubated for 60 mins with CA200645 by NanoBRET assay; type: cell-based
T2 sequence (whole entry): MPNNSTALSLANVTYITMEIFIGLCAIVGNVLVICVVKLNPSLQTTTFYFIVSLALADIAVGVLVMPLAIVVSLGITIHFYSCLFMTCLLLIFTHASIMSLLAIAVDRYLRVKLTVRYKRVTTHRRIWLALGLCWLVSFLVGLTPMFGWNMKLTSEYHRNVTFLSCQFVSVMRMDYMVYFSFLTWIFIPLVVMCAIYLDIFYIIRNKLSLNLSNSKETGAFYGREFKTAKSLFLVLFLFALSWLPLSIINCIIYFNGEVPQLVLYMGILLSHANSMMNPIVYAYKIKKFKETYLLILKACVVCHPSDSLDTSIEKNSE
Outline: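 HEK293A cells transiently transfected (PEI) with N-terminal Nluc-A3R cDNA, assayed 48 h post-transfection. Cells incubated with competing ligands for 3 h in binding buffer, then washed 6 × 20 min. 5 nM CA200645 added for 60 min at room temperature, then 10 μM furimazine (final). BRET read as 610/460 nm emission ratio at 25 °C. Nonspecific binding defined with 1 μM MRS1220.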

Adenosine receptor A1 [4] = molecular target: T1, Adenosine receptor A1; test: Antagonist activity at human adenosine A1 receptor expressed in Flp-In-CHO cell membrane assessed as inhibition of NECA-induced cAMP accumulation in presence of forskolin measured after 40 mins by alpha screen LANCE assay; type: functional, cell membranes
Adenosine receptor A3 = molecular target: T3, Adenosine receptor A3 (Homo sapiens, UniProt P0DMS8); test: Antagonist activity at human adenosine A3 receptor expressed in Flp-In-CHO cell membrane assessed as inhibition of NECA-induced cAMP accumulation in presence of forskolin measured after 40 mins by alpha screen LANCE assay; type: functional, cell membranes
T3 sequence (P0DMS8 whole entry): T2 sequence (whole entry)

[5] = molecular target: T4, Adenosine receptor A1 (Homo sapiens) (UniProt P30542); details: Flp-In-CHO, Membrane, filed as antagonist, time 40.0 min
T4 sequence (whole entry): T1 sequence (P30542 whole entry)

[6] = molecular target: T4, Adenosine receptor A1 (Homo sapiens); details: Flp-In-CHO, Membrane, filed as antagonist, time 40.0 min; remark: listed apart in the source
[7] = molecular target: T2, Adenosine receptor A3 (Homo sapiens); details: Flp-In-CHO, Membrane, filed as antagonist, time 40.0 min
Adenosine receptor A1 [8] = molecular target: T1, Adenosine receptor A1; test: Antagonist activity at human adenosine A1 receptor expressed in Flp-In-CHO cell membrane assessed as inhibition of forskolin-stimulated cAMP accumulation preincubated for 5 min followed by forskolin stimulation and further incubated for 30 mins in presence of NECA by alphascreen LANCE assay
Adenosine receptor A2a [9] = molecular target: T5, Adenosine receptor A2a (Homo sapiens, UniProt P29274); test: Antagonist activity at human adenosine A2A receptor expressed in Flp-In-CHO cell membrane assessed as inhibition of NECA-induced cAMP accumulation in presence of forskolin measured after 40 mins by alpha screen LANCE assay; type: functional, cell membranes
[10] = molecular target: T6, Adenosine receptor A2b (Homo sapiens) (UniProt P29275); test: (§1) Antagonist activity at human adenosine A2B receptor expressed in Flp-In-CHO cell membrane assessed as inhibition of NECA-induced cAMP accumulation in presence of forskolin measured after 40 mins by alpha screen LANCE assay; type: functional; details: filed as antagonist
T6 sequence (whole entry): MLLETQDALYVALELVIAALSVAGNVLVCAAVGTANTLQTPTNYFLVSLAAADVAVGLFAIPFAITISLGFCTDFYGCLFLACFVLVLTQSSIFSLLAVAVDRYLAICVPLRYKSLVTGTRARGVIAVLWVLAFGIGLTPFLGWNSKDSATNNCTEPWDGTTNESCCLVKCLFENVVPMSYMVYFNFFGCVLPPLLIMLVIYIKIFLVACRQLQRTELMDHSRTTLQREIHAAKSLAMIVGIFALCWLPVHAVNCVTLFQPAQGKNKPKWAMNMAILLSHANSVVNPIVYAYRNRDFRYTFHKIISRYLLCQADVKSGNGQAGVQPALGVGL
Outline: (§2)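 A2BR-FlpInCHO cells seeded at 30000 cells/well and incubated overnight at 37 °C. Antagonists tested against a submaximal (EC80) NECA concentration; NECA curves run alongside. cAMP response normalized to buffer (0%) and 3 μM forskolin (100%). Affinity derived by fitting NECA–antagonist interaction data to a competitive model. Duplicates, ≥3 experiments.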

Adenosine receptor A2b = molecular target: T7, Adenosine receptor A2b (Homo sapiens, UniProt P29275); test: as §1; type: functional; outline: as §2
T7 sequence (P29275 whole entry): T6 sequence (whole entry)

Adenosine receptor A2a [11] = molecular target: T5, Adenosine receptor A2a; details: Flp-In-CHO, Membrane, filed as antagonist, time 40.0 min
[12] = molecular target: T4, Adenosine receptor A1 (Homo sapiens); test: Displacement of [3H] DPCPX from human A1 adenosine receptor expressed in Flp-In-CHO cell membrane at 1 uM incubated for 4 hrs by microbeta scintillation counting method; type: cell membranes; details: filed as antagonist
Outline: (§3)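 Membranes (15 μg) from hA1R-FlpInCHO cells incubated with competing ligand and about 1 nM [3H]DPCPX for 4 h at 25 °C. Binding buffer: HEPES, glucose, salts, 1 unit/mL ADA, pH 7.4. Filtration, ice-cold 0.9% NaCl washes, then β-counting. Nonspecific binding defined with 1 μM SLV320. Specific binding normalized to binding without competitor.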

[13] = molecular target: T4, Adenosine receptor A1 (Homo sapiens); test: Displacement of [3H] DPCPX from human A1 adenosine receptor expressed in Flp-In-CHO cell membrane at 10 uM incubated for 4 hrs by microbeta scintillation counting method; type: cell membranes; outline: as §3
[14] = Solubility of the compound at 10 uM; type: physicochemical

T5 sequence (P29274 whole entry): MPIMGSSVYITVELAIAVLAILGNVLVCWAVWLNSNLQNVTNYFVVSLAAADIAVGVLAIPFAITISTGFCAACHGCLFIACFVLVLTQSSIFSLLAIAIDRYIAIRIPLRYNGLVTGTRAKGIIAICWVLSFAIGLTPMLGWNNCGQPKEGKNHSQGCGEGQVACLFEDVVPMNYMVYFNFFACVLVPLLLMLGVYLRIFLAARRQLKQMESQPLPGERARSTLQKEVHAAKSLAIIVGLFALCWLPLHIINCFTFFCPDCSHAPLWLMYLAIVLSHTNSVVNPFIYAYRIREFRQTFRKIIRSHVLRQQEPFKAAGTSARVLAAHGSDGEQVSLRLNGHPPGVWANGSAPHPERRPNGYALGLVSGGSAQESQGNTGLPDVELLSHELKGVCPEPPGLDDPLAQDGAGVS

Structure (SMILES) | Ki (Adenosine receptor A1 [1]) [nM] | Ki (Adenosine receptor A1 [2]) [nM] | Ki (Adenosine receptor A1 [4]) [nM] | Ki (Adenosine receptor A3) [nM] | pKb [5] | Ki (Adenosine receptor A1 [8]) [nM] | Ki (Adenosine receptor A2a [9]) [nM] | Ki (Adenosine receptor A2b) [nM] | other results
C#CCNC(=O)C12CCC(c3nc4c(=O)n(CCCC)c(=O)n(CCCNC(=O)c5ccc(S(=O)(=O)F)cc5)c4[nH]3)(CC1)CC2 | 26.1 | 38.8 | 30.9 | 46.8 | 6.23 | 585 | – | – | inhibition ([3]; filed as antagonist): Active; pKb [6]: 7.51; pKb [7]: 7.33
CCCCn1c(=O)c2nc(C34CCC(C(=O)NCCOCCOCCN=[N+]=[N-])(CC3)CC4)[nH]c2n(CCCNC(=O)c2ccc(S(=O)(=O)F)cc2)c1=O | 6.1 | 10 | 3.5 | 39.8 | 8.86 | 1.4 | 31.6 | 22.9 | pKb [10]: 7.64; pKb [6]: 8.45; pKb (Adenosine receptor A2a [11]): 7.5; pKb [7]: 7.4
CCCCn1c(=O)c2nc(C34CCC(C(=O)OC)(CC3)CC4)[nH]c2n(CCCNC(=O)c2ccc(S(=O)(=O)O)cc2)c1=O | 179 | – | – | – | 7.04 | 92 | – | – | inhibition [3]: inactive
O[C@H]1CC[C@H](Nc2nc(-c3ccccc3)nc3[nH]ccc23)CC1 | 0.6 | – | 0.4 | – | 9.27 | 0.5 | – | – | pKb [6]: 9.44
C#CCCCCNC(=O)C12CCC(c3nc4c(=O)n(CCCC)c(=O)n(CCCNC(=O)c5ccc(S(=O)(=O)F)cc5)c4[nH]3)(CC1)CC2 | 1.6 | 9.3 | 3.9 | 43.7 | – | 0.6 | – | 35.4 | inhibition ([3]; filed as antagonist): Active
CCCCn1c(=O)c2nc(C34CCC(C(=O)OC)(CC3)CC4)[nH]c2n(CCCNC(=O)c2ccc(S(=O)(=O)F)cc2)c1=O | 17.3 | 89.3 | – | – | 7.77 | 17.1 | – | – | inhibition ([3]; filed as antagonist): Active
CCCCn1c(=O)c2nc(C3CCCCC3)[nH]c2n(CCCNC(=O)c2ccc(S(=O)(=O)F)cc2)c1=O | 12.1 | – | – | – | 7.59 | 26 | – | – | Activity [12]: Active; Activity [13]: inactive; solubility [14]: Insoluble
CCCn1c(=O)c2nc(C34CCC(C(=O)NCCCN=[N+]=[N-])(CC3)CC4)[nH]c2n(CCCNC(=O)c2ccc(S(=O)(=O)F)cc2)c1=O | 3.5 | 7.8 | 2.8 | 11 | 9.19 | 0.6 | 26.3 | 17.8 | pKb [10]: 7.75; pKb [6]: 8.56; pKb (Adenosine receptor A2a [11]): 7.58; pKb [7]: 7.96
CCCCn1c(=O)c2nc(C34CCC(C(=O)NCCCCCCCCN=[N+]=[N-])(CC3)CC4)[nH]c2n(CCCNC(=O)c2ccc(S(=O)(=O)F)cc2)c1=O | 3.7 | 16.1 | 10.2 | – | – | 2.4 | – | 6.7 | –
CCCn1c(=O)[nH]c2nc(-c3ccc(S(=O)(=O)N4CCN(c5ccc(Cl)cc5)CC4)cc3)[nH]c2c1=O | – | – | – | – | – | – | – | 1.3 | pKb [10]: 8.87
CCCCn1c(=O)c2nc(C34CCC(C(=O)NCCOCCOCCOCCN=[N+]=[N-])(CC3)CC4)[nH]c2n(CCCNC(=O)c2ccc(S(=O)(=O)F)cc2)c1=O | – | – | – | 8.3 | – | – | 36.3 | 95.5 | –
CCCCn1c(=O)c2nc(C34CCC(C(=O)NCCCN=[N+]=[N-])(CC3)CC4)[nH]c2n(CCCNC(=O)c2ccc(S(=O)(=O)F)cc2)c1=O | – | – | – | 4.2 | – | – | 38 | 79.4 | inhibition ([3]; filed as antagonist): Active
CCCCn1c(=O)c2nc(C34CCC(C(=O)NCCCN=[N+]=[N-])(CC3)CC4)[nH]c2n(CCCNC(=O)c2ccc(S(=O)(=O)O)cc2)c1=O | 605 | – | – | – | 7.06 | 87.5 | – | – | inhibition [3]: inactive
CCCCn1c(=O)c2nc(C34CCC(C(=O)NCCCCN=[N+]=[N-])(CC3)CC4)[nH]c2n(CCCNC(=O)c2ccc(S(=O)(=O)F)cc2)c1=O | – | – | – | 4.9 | – | – | 166 | 26.3 | –

From ChEMBL document CHEMBL5036326, “Development of Covalent, Clickable Probes for Adenosine A1 and A3 Receptors” (J Med Chem, 2021)
